From ChEMBL document CHEMBL3352338, “Development and biological evaluation of potent and selective c-KIT(D816V) inhibitors” (J Med Chem, 2014)
Active and inactive are the calls of the source. No cut-off for these calls is given here.

Assays:
[1] = biological target: Signal transducer and activator of transcription 3 (Homo sapiens) (UniProt P40763); assay: Inhibition of STAT3 phosphorylation in imatinib-resistant human HMC-1.2 cells at 5 uM after 1 hr by Western immunoblotting analysis
[2] = biological target: Mast/stem cell growth factor receptor Kit (Homo sapiens, UniProt P10721, D816V); assay: Inhibition of c-KIT D816V mutant (unknown origin)
Mast/stem cell growth factor receptor Kit (Homo sapiens, UniProt P10721, D816V), sequence (P10721 26-976 D816V limits assumed): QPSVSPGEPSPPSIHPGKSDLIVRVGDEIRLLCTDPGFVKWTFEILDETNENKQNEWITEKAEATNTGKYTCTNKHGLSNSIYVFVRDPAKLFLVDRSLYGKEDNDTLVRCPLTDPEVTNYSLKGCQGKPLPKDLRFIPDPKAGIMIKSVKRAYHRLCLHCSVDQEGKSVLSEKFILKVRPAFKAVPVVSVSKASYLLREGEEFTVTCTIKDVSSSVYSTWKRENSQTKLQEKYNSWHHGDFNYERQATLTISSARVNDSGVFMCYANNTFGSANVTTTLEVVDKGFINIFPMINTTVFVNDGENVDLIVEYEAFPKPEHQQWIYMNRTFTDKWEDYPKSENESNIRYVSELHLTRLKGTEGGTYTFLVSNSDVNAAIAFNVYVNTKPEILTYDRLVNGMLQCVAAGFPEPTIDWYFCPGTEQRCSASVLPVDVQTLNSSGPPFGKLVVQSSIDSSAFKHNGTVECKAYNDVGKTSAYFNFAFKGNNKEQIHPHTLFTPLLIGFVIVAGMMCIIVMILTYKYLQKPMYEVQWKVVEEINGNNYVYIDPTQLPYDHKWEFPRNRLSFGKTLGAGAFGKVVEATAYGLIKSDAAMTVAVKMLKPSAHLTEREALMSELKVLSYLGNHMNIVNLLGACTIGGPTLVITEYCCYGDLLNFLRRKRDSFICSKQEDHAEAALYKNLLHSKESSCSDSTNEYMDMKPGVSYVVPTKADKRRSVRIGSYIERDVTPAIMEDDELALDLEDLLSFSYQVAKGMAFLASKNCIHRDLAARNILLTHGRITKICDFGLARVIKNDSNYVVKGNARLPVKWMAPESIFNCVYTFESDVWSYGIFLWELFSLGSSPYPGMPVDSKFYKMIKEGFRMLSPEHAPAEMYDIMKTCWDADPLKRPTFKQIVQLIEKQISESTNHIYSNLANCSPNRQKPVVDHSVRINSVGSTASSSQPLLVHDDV

[3] = biological target: Mast/stem cell growth factor receptor Kit (Homo sapiens, UniProt P10721); assay: Inhibition of wild type c-KIT (unknown origin)
Mast/stem cell growth factor receptor Kit (Homo sapiens, UniProt P10721), sequence (P10721 whole entry, canonical isoform): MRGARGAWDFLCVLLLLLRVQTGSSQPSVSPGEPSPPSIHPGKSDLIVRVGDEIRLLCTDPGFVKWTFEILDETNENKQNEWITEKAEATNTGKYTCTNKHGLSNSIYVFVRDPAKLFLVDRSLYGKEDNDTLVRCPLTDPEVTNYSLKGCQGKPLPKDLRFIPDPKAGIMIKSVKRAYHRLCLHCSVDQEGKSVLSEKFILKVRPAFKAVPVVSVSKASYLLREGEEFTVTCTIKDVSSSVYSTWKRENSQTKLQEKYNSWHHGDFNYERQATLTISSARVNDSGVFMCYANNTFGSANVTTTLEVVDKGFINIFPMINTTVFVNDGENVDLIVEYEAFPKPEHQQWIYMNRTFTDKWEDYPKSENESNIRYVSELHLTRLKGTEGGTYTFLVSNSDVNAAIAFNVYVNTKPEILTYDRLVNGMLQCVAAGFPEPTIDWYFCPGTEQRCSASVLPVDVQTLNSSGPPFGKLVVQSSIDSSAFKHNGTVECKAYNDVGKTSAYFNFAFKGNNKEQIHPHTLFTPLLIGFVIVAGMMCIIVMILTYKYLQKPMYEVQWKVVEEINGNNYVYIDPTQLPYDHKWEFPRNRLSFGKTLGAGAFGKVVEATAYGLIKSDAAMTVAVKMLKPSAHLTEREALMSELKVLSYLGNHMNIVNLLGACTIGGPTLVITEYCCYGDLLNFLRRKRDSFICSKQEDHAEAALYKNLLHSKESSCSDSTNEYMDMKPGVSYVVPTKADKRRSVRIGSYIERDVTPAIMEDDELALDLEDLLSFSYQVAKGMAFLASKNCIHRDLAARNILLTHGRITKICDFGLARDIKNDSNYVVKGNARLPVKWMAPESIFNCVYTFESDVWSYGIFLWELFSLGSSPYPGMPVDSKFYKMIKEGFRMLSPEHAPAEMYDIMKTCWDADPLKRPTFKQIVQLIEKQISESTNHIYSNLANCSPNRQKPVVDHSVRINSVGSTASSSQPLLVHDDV

[4] = biological target: Phosphatidylinositol 4,5-bisphosphate 3-kinase catalytic subunit alpha isoform (Homo sapiens, UniProt P42336); assay: Inhibition of PI3Kalpha (unknown origin)
Phosphatidylinositol 4,5-bisphosphate 3-kinase catalytic subunit alpha isoform, sequence (P42336 whole entry, canonical isoform): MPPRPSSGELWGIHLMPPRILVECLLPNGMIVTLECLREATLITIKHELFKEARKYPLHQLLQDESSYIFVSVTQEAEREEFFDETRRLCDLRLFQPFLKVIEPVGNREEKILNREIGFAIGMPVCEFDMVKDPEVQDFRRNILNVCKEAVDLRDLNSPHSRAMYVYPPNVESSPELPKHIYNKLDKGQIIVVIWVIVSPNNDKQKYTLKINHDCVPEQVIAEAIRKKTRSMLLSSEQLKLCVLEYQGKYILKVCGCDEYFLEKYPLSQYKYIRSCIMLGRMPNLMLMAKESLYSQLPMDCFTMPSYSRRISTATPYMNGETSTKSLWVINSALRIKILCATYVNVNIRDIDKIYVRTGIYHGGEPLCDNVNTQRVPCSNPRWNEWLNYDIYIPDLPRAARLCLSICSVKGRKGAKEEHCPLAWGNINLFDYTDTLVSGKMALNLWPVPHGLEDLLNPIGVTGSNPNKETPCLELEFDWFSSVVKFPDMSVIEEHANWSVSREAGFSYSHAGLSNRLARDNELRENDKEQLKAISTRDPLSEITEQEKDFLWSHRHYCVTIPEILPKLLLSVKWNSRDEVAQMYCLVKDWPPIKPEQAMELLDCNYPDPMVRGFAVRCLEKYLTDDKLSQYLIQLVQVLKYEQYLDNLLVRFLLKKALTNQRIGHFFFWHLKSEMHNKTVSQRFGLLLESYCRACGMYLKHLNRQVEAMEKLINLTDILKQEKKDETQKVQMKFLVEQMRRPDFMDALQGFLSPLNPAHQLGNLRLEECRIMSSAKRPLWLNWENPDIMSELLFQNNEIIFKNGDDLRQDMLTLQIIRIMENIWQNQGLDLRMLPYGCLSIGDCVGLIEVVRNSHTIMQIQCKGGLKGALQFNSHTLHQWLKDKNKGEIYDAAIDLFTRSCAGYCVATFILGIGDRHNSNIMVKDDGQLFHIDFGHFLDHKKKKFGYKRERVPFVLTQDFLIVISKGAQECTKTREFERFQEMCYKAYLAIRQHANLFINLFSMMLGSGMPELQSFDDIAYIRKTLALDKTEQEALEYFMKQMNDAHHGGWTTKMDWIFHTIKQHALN

[5] = Antiproliferative activity against human HMC-1.2 cells carrying V560G, D816V mutant assessed as cell growth inhibition by MTT assay; assay type: functional, cell-based
In short: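 Cell viability by MTT assay in imatinib-resistant HMC-1.2 human mast cells (V560G, D816V), 48 h exposure across a range of concentrations.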

Signal transducer and activator of transcription 3 (Homo sapiens), sequence (P40763 whole entry): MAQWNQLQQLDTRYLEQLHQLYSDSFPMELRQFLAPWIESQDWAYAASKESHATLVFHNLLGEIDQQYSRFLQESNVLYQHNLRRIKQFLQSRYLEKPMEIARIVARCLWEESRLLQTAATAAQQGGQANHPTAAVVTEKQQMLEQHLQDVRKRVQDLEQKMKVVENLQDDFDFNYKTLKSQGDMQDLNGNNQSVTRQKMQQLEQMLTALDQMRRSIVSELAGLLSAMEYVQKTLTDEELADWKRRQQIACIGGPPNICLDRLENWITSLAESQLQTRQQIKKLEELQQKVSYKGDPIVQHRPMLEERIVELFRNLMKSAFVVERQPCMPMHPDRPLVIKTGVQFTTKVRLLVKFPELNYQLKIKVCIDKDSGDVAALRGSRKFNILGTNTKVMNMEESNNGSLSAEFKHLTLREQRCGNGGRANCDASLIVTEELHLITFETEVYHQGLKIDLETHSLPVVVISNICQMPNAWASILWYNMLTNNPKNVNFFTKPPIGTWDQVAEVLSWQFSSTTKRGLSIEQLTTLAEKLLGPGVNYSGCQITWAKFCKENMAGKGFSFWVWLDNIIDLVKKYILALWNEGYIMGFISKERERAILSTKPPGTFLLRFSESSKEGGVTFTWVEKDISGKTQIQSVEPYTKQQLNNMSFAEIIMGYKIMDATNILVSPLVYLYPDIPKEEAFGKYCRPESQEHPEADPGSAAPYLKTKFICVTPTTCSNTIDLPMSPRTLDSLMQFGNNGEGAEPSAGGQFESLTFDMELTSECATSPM

Row | Structure (SMILES) | inhibition [1] | IC50 [2] [nM] | IC50 [3] [nM] | IC50 [4] [nM] | IC50 [5] [nM]
1 | COc1ccc(-c2c[nH]c3ncc(-c4cncc(NS(=O)(=O)c5ccccc5)c4)cc23)cc1OC | Active | 346 | – | – | –
2 | COc1cc(OC)cc(-c2c[nH]c3ncc(-c4cccc(N)c4)cc23)c1 | – | 320 | – | – | –
3 | COc1ccc(-c2c[nH]c3ncc(-c4cccc(N)c4)cc23)cc1OC | – | 6.3 | 1060 | > 10000 | 1680
4 | Nc1cccc(-c2cnc3[nH]cc(-c4cccc(N)c4)c3c2)c1 | – | 76.7 | – | – | –
5 | COc1ccc(-c2c[nH]c3ncc(-c4cccc(NC(C)=O)c4)cc23)cc1OC | – | 65.1 | 1160 | – | –
6 | COc1ccc(-c2c[nH]c3ncc(-c4cc(F)cc(F)c4)cc23)cc1OC | – | 102 | – | > 10000 | –
7 | COc1ccc(-c2c[nH]c3ncc(-c4ccncc4)cc23)cc1OC | – | 32.1 | – | 9700 | –
8 | COc1ccc(-c2c[nH]c3ncc(-c4ccc(F)cc4)cc23)cc1OC | – | 72.8 | – | > 10000 | –
9 | COc1cccc(-c2cnc3[nH]cc(-c4ccc(OC)c(OC)c4)c3c2)c1 | – | 28.7 | 1520 | – | –
10 | Cc1nc(Nc2ncc(C(=O)Nc3c(C)cccc3Cl)s2)cc(N2CCN(CCO)CC2)n1 [DASATINIB] | – | – | – | – | 820
11 | COc1ccc(-c2c[nH]c3ncc(-c4cnc(N)nc4)cc23)cc1OC | – | 67.8 | 1290 | – | –
12 | COc1ccc(-c2c[nH]c3ncc(-c4ccccc4)cc23)cc1OC | – | 135 | – | > 10000 | –
13 | COc1ccc(-c2c[nH]c3ncc(-c4ccc(C#N)cc4)cc23)cc1OC | – | 426 | – | > 10000 | –
14 | Nc1cccc(-c2cnc3[nH]cc(-c4ccc(Cl)cc4)c3c2)c1 | – | 2260 | – | – | –
15 | COc1ccc(-c2c[nH]c3ncc(-c4ccccc4C)cc23)cc1OC | – | 785 | – | > 10000 | –
16 | COc1ccc(-c2c[nH]c3ncc(-c4ccc(N)cc4)cc23)cc1OC | – | 9.1 | 56.8 | – | –
17 | COc1ccc(-c2cnc3[nH]cc(-c4ccc(OC)c(OC)c4)c3c2)c(OC)c1 | – | 29.2 | 5460 | – | –
18 | COc1ccc(-c2c[nH]c3ncc(-c4cccc(C)c4)cc23)cc1OC | – | 261 | – | > 10000 | –
19 | COc1ccc(-c2c[nH]c3ncc(-c4ccc(C)c(N)c4)cc23)cc1OC | – | 24.6 | > 10000 | – | 1430
20 | COc1ccc(-c2c[nH]c3ncc(-c4cccc(C#N)c4)cc23)cc1OC | – | 63.8 | > 10000 | > 10000 | –

Row | Structure (SMILES) | inhibition [1] | IC50 [2] [nM] | IC50 [3] [nM] | IC50 [4] [nM] | IC50 [5] [nM]
21 | COc1ccc(-c2c[nH]c3ncc(-c4ccccc4N)cc23)cc1OC | – | 1330 | – | > 10000 | –
22 | COc1ccc(-c2c[nH]c3ncc(-c4cccc(N)c4)cc23)cc1 | – | 398 | – | – | –
23 | COc1ccc(-c2cnc3[nH]cc(-c4ccc(OC)c(OC)c4)c3c2)cc1 | – | 32.1 | 371 | > 10000 | –
24 | COc1ccc(-c2c[nH]c3ncc(-c4ccc5c(c4)OCO5)cc23)cc1OC | – | 48.8 | 10800 | – | –
25 | Nc1cccc(-c2cnc3[nH]cc(-c4ccccc4N)c3c2)c1 | – | 1420 | – | – | –
26 | COc1ccc(-c2c[nH]c3ncc(-c4cccc(N(C)C)c4)cc23)cc1OC | – | 29.2 | – | > 10000 | –
27 | COc1ccc(-c2c[nH]c3ncc(-c4cccc(F)c4)cc23)cc1OC | – | 520 | – | > 10000 | –
28 | COc1ccc(-c2c[nH]c3ncc(-c4cncc(N)c4)cc23)cc1OC | – | 10.8 | – | 1450 | –
29 | COc1ccc(-c2c[nH]c3ncc(-c4ccc(OCCN5CCOCC5)c(N)c4)cc23)cc1OC | – | 13.9 | 8540 | – | –
30 | COc1ccc(-c2c[nH]c3ncc(-c4cccc(NS(=O)(=O)c5ccccc5)c4)cc23)cc1OC | – | 126 | – | – | –
31 | Cc1ccc(C(=O)Nc2ccc(CN3CCN(C)CC3)c(C(F)(F)F)c2)cc1C#Cc1cnc2cccnn12 [PONATINIB] | – | – | – | – | 350
32 | Cc1ccc(-c2c[nH]c3ncc(-c4cccc(N)c4)cc23)cc1 | – | > 10000 | – | – | –
33 | COc1cc(N)cc(-c2cnc3[nH]cc(-c4ccc(OC)c(OC)c4)c3c2)c1 | – | 26.2 | > 10000 | – | –
34 | COc1ccc(-c2c[nH]c3ncc(-c4ccc(C)cc4)cc23)cc1OC | – | 571 | > 10000 | > 10000 | –
35 | COc1ccc(-c2c[nH]c3ncc(-c4ccc(Cl)cc4)cc23)cc1OC | – | 457 | – | > 10000 | –
36 | COc1cccc(-c2c[nH]c3ncc(-c4cccc(N)c4)cc23)c1 | – | 670 | – | – | –
37 | COc1ccc(-c2c[nH]c3ncc(-c4cccc(N)c4)cc23)cc1F | – | 104 | – | – | –
38 | COc1ccc(-c2c[nH]c3ncc(-c4cccnc4)cc23)cc1OC | – | 60.1 | 3330 | > 10000 | –
39 | Cc1ccc(NC(=O)c2ccc(CN3CCN(C)CC3)cc2)cc1Nc1nccc(-c2cccnc2)n1 [IMATINIB] | – | – | – | – | 17000
